Published values gathered from unrelated publications.
Protocols differ between the studies behind these lines.
Target: Serine/threonine-protein kinase ULK1 (ULK1, Homo sapiens, UniProt O75385)
Sequence (O75385 1-1050, as in one of the studies): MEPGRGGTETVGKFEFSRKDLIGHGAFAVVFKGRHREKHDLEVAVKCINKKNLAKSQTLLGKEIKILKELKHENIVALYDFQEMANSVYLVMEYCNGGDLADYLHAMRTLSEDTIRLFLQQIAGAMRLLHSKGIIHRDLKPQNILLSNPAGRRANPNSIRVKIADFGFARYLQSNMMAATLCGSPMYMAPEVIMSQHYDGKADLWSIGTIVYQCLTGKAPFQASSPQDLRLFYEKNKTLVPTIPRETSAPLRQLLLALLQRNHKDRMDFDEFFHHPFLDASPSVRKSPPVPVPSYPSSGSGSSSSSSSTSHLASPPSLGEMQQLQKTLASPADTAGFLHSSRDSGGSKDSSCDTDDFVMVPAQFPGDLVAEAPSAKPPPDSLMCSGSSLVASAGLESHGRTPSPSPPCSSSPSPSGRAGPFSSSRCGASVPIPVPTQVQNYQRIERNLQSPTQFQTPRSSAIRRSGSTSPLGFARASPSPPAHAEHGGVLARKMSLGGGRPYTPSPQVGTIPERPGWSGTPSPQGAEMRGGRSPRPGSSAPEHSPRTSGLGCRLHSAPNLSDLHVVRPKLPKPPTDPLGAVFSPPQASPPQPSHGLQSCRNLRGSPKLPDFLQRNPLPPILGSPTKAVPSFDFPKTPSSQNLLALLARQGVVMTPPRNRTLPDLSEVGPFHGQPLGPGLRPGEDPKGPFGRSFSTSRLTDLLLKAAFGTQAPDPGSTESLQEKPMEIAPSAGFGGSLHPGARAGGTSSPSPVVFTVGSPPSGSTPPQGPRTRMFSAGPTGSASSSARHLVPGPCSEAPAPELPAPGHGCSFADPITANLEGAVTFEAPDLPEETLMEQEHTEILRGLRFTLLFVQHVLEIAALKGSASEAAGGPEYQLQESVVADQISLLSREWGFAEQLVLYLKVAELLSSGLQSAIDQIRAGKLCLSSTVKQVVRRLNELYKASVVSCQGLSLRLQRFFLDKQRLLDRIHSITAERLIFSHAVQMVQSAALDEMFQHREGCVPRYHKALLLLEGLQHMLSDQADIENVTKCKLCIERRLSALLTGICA

Compound	assay	setting	remaining binding [%]
c1ccc(N2CCN(Cc3nc4ccccc4[nH]3)CC2)nc1	binding, competition with immobilised ligand	1 µM	100
FC(F)(F)Oc1cccc(-c2cnc3ccc(-c4ccncc4)nn23)c1	binding, competition with immobilised ligand	5 µM	82
CN(C)c1nccc(-c2cnn3ncccc23)n1	binding	1 µM	96
O=C(Nc1c[nH]nc1C(=O)NC1CCNCC1)c1cc(F)cc(F)c1	binding, competition with immobilised ligand	1 µM	100
Cc1cnc(Nc2ccc(C(=O)N3CCC(N4CCCC4)CC3)cc2)nc1-c1cc2ccccc2s1	binding, competition with immobilised ligand	1 µM	1.2
F[C@@H]1CCN(c2nccc(-c3cnn4ncccc34)n2)C1	binding	1 µM	89
CCN1CCN(Cc2ccc(C(=O)Nc3ccc(C)c(Oc4ccc5c(c4)CC(=O)N5)c3)cc2C(F)(F)F)CC1	binding, competition with immobilised ligand	1 µM	100
CNC(=O)[C@@H]1CC[C@@H](n2c(-c3ccc4cnccc4c3)nc3ccc(C(=O)NCc4cccc(C(N)=O)c4)cc32)C1	binding, competition with immobilised ligand	1 µM	100
CN(C)CC#Cc1ccc(OCCCc2sc(N3CCc4cccc(C(=O)Nc5nc6ccccc6s5)c4C3)nc2C(=O)O)c(F)c1	cell-free assay, competition with immobilised ligand	1 µM	100
O=C(c1ccc(Nc2nccc(-c3cc4ccccc4s3)n2)cc1)N1CCC(N2CCCC2)CC1	binding, competition with immobilised ligand	1 µM	50
CS(=O)(=O)N1CCCC(NC(=O)[C@H](CCC2CCCCC2)NC(=O)c2ccc(CNC(=O)c3cnc4ccccn34)cc2)C1 (stereo partly drawn)	cell-free assay, competition with immobilised ligand	0.1 µM	83
C[C@H]1CCN(c2nccc(-c3cnn4ncccc34)n2)C1	binding	1 µM	85
COc1ccc2c(O[C@@H]3C[C@H]4C(=O)N[C@]5(C(=O)O)CC5/C=C\CCCCC[C@H](NC(=O)OC5CCCC5)C(=O)N4C3)cc(-c3csc(NC(=O)C(C)C)n3)nc2c1C (stereo partly drawn)	cell-free assay, competition with immobilised ligand	1 µM	93
CN(c1nccc(-c2cnn3ncccc23)n1)C1CC1	binding	1 µM	85
C[C@@H]1CN(c2cc(-c3nn(C)c4ccc(OC5(C)CC5)cc34)ncn2)C[C@H](C)O1	cell-free assay, competition with immobilised ligand	1 µM	76
CNC(=O)c1ccccc1Nc1cc(Nc2ccc(N3CCOCC3)cc2OC)ncc1C(F)(F)F	binding, competition with immobilised ligand	1 µM	< 10
Nc1ncc2c(n1)-c1c([nH]c3ccc(C#CC4CC4)cc13)CCCC2	binding, competition with immobilised ligand	1 µM	92
N[C@@H]1CCN(c2nccc(-c3cnn4ncccc34)n2)C1	binding	1 µM	100
O=C(c1ccc(Nc2ncc(Cl)c(-c3ccc(Cl)s3)n2)cc1)N1CCC(N2CCCC2)CC1	binding, competition with immobilised ligand	1 µM	1.8
CN(C)c1ncc(F)c(-c2cnn3ncccc23)n1	binding	1 µM	80
CN(C(=O)c1ccccc1)c1cc(N(C)c2ccc3c(c2)CCc2ccc(C(=O)NCCN4CCOCC4)cc2C3=O)ccc1F	cell-free assay, competition with immobilised ligand	1 µM	100
